The source of these data is ChEMBL document CHEMBL5096187, “Efficient Synthesis and Bioevaluation of Novel Dual Tubulin/Histone Deacetylase 3 Inhibitors as Potential Anticancer Agents” (J Med Chem, 2021).

Data set [1] relates to B16-F10. The experiment in a line: Inhibition of colony formation in mouse B16-F10 cells assessed as reduction in number of colonies at 100 nM incubated for 24 hrs. In kind it is functional, cell-based. An outline of the steps:
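1000 B16-F10 cells seeded and cultured 24 h at 37 °C, then exposed to compound for 24 h. Medium was then replaced and cells grown 10–14 days. Colonies fixed with 4% paraformaldehyde for 30 min, stained with 0.1% crystal violet for 15 min, and counted; n = 3 versus DMSO.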

The subject of data set [2] is B16-F10. Nature of the data set: Induction of apoptosis in mouse B16-F10 cells assessed as necrotic cells at 50 nM incubated for 48 hrs by Annexin V-FITC/PI analysis (reference value: 0.012 %). The data set is classed as functional.
The target in data set [3] is T1, Tubulin (Sus scrofa) (UniProt P02554+P02550). The experiment in a line: Inhibition of pig brain tubulin polymerization measured after 20 mins by spectrometric method. The conditions noted are these: dose 0.8-25 µM, DDE = dose-dependent effect. The method, boiled down: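 Tubulin purified from pig brain microtubule protein (three assembly/disassembly cycles, then phosphocellulose chromatography). Tubulin mixed with compound in PEM buffer (100 mM PIPES, 1 mM MgCl₂, 1 mM EGTA) plus 1 mM GTP and 5% glycerol. Polymerization followed at 340 nm, 37 °C. Inhibition versus vehicle at 20 min; plateau absorbance used.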

Data set [4] has as its target T1, Tubulin (Sus scrofa). The experiment in a line: Inhibition of pig brain tubulin polymerization in mouse B16-F10 cells assessed as disruption of microtubule network at 100 nM measured for 6 hrs by immunofluorescence assay. In kind it is cell-based. An outline of the steps: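 B16-F10 cells on glass coverslips exposed 6 h to test agent or 0.1% DMSO vehicle, fixed in 4% paraformaldehyde, permeabilized with 0.2% Triton X-100 in PBS, blocked 30 min with goat serum, then anti-β-tubulin monoclonal 1 h at 37 °C, fluorescent secondary and DAPI nuclear stain. Microtubule network judged by fluorescence or confocal microscopy.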

The test system of data set [5] is B16-F10. The experiment in a line: Induction of apoptosis in mouse B16-F10 cells assessed as late apoptotic cells at 50 nM incubated for 48 hrs by Annexin V-FITC/PI analysis (reference value: 1.68 %). The data set is classed as functional.
Data set [6] has as its system B16-F10. Nature of the data set: Induction of apoptosis in mouse B16-F10 cells assessed as necrotic cells at 100 nM incubated for 48 hrs by Annexin V-FITC/PI analysis (reference value: 0.012 %). The data set is classed as functional.
Data set [7] can be described thus: Antiproliferative activity against human YCC-11 cells assessed as inhibition of cell viability. The data set is classed as functional, cell-based.
The test system of data set [8] is B16-F10. Nature of the data set: Induction of cell cycle arrest in mouse B16-F10 cells assessed as accumulation of cells in G2/M phase at 25 nM measured after 48 hrs by PI/RNaseA staining based flow cytometry analysis (Rvb= 5.76%). In kind it is functional. (In general: In flow cytometry, cells or beads pass a laser one at a time.)
Data set [9] relates to B16-F10. The experiment in a line: Induction of apoptosis in mouse B16-F10 cells assessed as viable cells at 100 nM incubated for 48 hrs by Annexin V-FITC/PI analysis (reference value: 98.3 %). The data set is classed as functional. The settings on record: read-out: Activity.
Data set [10] relates to B16-F10. The experiment in a line: Induction of apoptosis in mouse B16-F10 cells assessed as early apoptotic cells at 100 nM incubated for 48 hrs by Annexin V-FITC/PI analysis (reference value: 1.68 %). The data set is classed as functional.
The nature of data set [11]: Toxicity in C57BL/6 mouse allografted with mouse B16-F10 cells assessed as body weight loss at 10 mg/kg, ip administered for 14 days. The conditions noted are these: in vivo, 336 h.
For data set [12], the system named is B16-F10. The experiment in a line: Induction of apoptosis in mouse B16-F10 cells assessed as late apoptotic cells at 25 nM incubated for 48 hrs by Annexin V-FITC/PI analysis (reference value: 0.00 %). In kind it is functional.
Data set [13] is described as follows: Nephrotoxicity in C57BL/6 mouse assessed as effect on urea level in serum. The settings on record: in vivo. The data set is classed as toxicity.
The test system of data set [14] is B16-F10. The experiment in a line: Antitumor activity against mouse B16-F10 cells allografted in C57BL/6 mouse assessed as tumor growth inhibition at 10 mg/kg, ip administered for 14 days. The data set is classed as functional. The conditions noted are these: B16-F10, 336 h, time 14 day, read-out: TGI. An outline of the steps:
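C57BL/6 mice were inoculated subcutaneously with 3×10⁵ B16-F10 cells in PBS and randomized (n = 8). Drugs in ethanol/polyoxyethylene castor oil/saline (1.25:1.25:7.5) or vehicle alone were given i.p. once daily for 14 days. Mice were sacrificed at day 14 and tumors weighed; TGI(%) = [1 − Wt/Wv] × 100 using mean tumor weights.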

Data set [15] is described as follows: Hepatotoxicity in C57BL/6 mouse assessed as effect on ALT level in serum. The data set is classed as toxicity.
Data set [16] is described as follows: Hepatotoxicity in C57BL/6 mouse assessed as effect on ALB level in serum. In kind it is toxicity.
Data set [17] relates to A549. The experiment in a line: Antiproliferative activity against human A549 cells assessed as inhibition of cell viability measured for 48 hrs by microplate reader based CCK-8 assay. The data set is classed as functional. The conditions noted are these: A549, 48 h.

pIC50: −log10 of the molar value. Active and inactive are the calls of the source. No cut-off for these calls is given here.

T1 sequence (P02550 whole entry, looked up): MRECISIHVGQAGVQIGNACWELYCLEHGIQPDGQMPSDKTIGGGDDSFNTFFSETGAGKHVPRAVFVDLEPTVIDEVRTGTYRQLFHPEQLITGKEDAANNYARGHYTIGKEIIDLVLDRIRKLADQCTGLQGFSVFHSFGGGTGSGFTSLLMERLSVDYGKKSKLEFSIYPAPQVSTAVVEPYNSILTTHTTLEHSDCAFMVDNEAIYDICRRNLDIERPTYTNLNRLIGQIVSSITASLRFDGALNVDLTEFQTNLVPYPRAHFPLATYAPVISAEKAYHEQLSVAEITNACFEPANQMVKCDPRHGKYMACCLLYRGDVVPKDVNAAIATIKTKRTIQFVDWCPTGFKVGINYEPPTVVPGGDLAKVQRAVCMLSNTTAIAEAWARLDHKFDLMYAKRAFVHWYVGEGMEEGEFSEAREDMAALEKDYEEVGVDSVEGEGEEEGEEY
T1 sequence (P02554 whole entry, looked up): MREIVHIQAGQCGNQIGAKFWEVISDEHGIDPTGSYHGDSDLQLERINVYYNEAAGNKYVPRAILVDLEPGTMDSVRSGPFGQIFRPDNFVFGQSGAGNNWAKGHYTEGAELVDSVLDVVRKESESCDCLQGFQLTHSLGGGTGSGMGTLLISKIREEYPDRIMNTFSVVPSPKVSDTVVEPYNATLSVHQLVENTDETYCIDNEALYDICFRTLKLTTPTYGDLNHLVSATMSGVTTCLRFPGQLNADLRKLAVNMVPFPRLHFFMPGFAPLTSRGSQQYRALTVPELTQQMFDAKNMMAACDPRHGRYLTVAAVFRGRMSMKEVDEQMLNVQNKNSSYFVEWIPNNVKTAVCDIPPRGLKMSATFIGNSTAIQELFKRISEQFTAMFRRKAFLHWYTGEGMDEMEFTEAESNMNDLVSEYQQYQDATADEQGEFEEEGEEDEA

As for `COc1cc(C(=O)c2csc(-c3ccc(NC(=O)CCCC(=O)Nc4ccccc4N)cc3)n2)cc(OC)c1OC`, the result in [1] was Active. The Activity was 1.9% in data set [2]; 32.3% in [5]; 1.29% in data set [6]; 15.98% in data set [8]; 5.83% in [10]; “Non-Toxic” in [11]. The Activity in data set [12] is on record as 0%; in data set [13], “Non-Toxic”; in data set [15], “Non-Toxic”; in data set [16], “Non-Toxic”. The inhibition result in data set [3] was “Dde”. For the same compound, the inhibition result in data set [4] is “Active”. The negative logarithm of the IC50 (pIC50) in data set [7] was 6.52; in [17], 6.85. The viability at 0.1 µM in [9] came to 31.6%. Besides, the inhibition in vivo at 10 mg/kg in [14] is 70%.

For orientation: pIC50 means −log10 of the IC50, conventionally taken in molar units.
